Assay results from article PMC7657097 (Medical Mycology, 2020).
Converted amounts (≈) assume the structure as drawn. Where two headings read alike, the source gives them in different places.

Tests used:
[1] = system: A. fumigatus; details: EUCAST, ref [27], cited from earlier work
[2] = system: A. fumigatus; experiment: Metabolic assay; assay type: cell-based, Aspergillus fumigatus; details: for inhibition of metabolic activity: A. fumigatus strains Af293, CEA10 and DTO342-B2, 1 μM peptide, initial experiments, results not shown
Method in brief: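 A. fumigatus grown 4 days on PDA at 37°C; conidia scraped into saline with 0.002% Tween 20 and counted by haemocytometer. Each well held 5 × 10³ conidia, glucose (final 2%), resazurin and water-diluted peptide. Controls lacked peptide or cells; edge wells held water. Absorbance at 570 nm, corrected for the no-cell control, read repeatedly. Initial strain set tested in duplicate.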

[3] = system: primary human nasal epithelial cells; experiment: Cytotoxicity test; assay type: cell-based; details: 5 μM peptide, 3 hours at 37°C, WST-1
Method in brief: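 Primary human nasal epithelial cells were grown to confluency in bronchial epithelial cell medium. Cells were exposed to peptide, then washed three times with PBS. Viability was measured colorimetrically with WST-1 (10% v/v in cell medium). Controls were no peptide (100% viability) and 70% ethanol (total loss of viability). Runs were in triplicate, and treated wells were compared with no-peptide wells by two-tailed paired Student t test.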

For `C[C@@H](c1ncncc1F)[C@](O)(Cn1cncn1)c1ccc(F)cc1F` [VRC, voriconazole], the MIC ([1]; A. fumigatus DTO 326-I1) is listed as 2 µg/mL (≈ 5.73 µM) and the MIC ([1]; A. fumigatus DTO 327-A8) is listed as “Human ICU patient; Resistant to ITC (>16), POS (0.25), VRC (>16) mg/l”.

In the case of `CCC(C)n1ncn(-c2ccc(N3CCN(c4ccc(OCC5COC(Cn6cncn6)(c6ccc(Cl)cc6Cl)O5)cc4)CC3)cc2)c1=O` (stereo not drawn) [ITC, itraconazole], the MIC ([1]; A. fumigatus DTO 326-I1) is given as “Human patient from hematology; Resistant to ITC (>16), POS (1), Intermediate for VRC (2) mg/l” and the MIC ([1]; A. fumigatus DTO 327-A8) is given as “Human ICU patient; Resistant to ITC (>16), POS (0.25), VRC (>16) mg/l”.

With APKAMRRWVQRWIRRWRPKVLQKNNYL-NH2 [CR183] the “inhibition of metabolic activity” value [2] was “inhibited the metabolic activity strongly”.

With `CCO` [EtOH, ethanol] the “cell viability, Average (%)” value ([3]; no peptide = 100% viability, in triplo) was 17.5% and the “cytotoxic effect vs no peptide” value ([3]; two-tailed paired Student t test) was “increased cytotoxic activity”.

For “LLGDFFRKSKEKIGKEFKRIVQRIKDFLRNLVPRTES-NH2 [LL-37]”, the “concentration at which metabolic activity is inhibited” value ([2]; azole-resistant A. fumigatus strains DTO 327-A8 and 326-I1, tested at 1 and 5 μM, 0.125×MM, 105 μM resazurin, 37°C, 27 h, two experiments) was “did not inhibit metabolic activity”.

With “RRWVQRWIRRWRKVAAARRWVQRWIRRWRPKV-NH2 [CR173]” the “inhibition of metabolic activity” value [2] was “inhibited the metabolic activity strongly”.
